Assay results reported in ChEMBL document CHEMBL3244060, “Methotrexate analogues. 8. Synthesis and biological evaluation of bisamide derivatives as potential prodrugs” (J Med Chem, 1977).
≈ marks a conversion by molar mass, not a printed value. Each block holds one compound with its values, some of them ahead of it. Calls of active or inactive are those of the source. No cut-off for these calls is given here.

Assays:
[1] = system: CCRF-CEM; experiment: Cytotoxicity against human CCRF-CEM cells assessed as growth inhibition; format: functional; conditions: read-out: ID50 (the source's name)
[2] = system: Serum; experiment: Prodrug conversion in rat whole serum assessed as formation of methotrexate measured after 1 hr by TLC analysis; format: ADME
Procedure, shortened: (§1)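 Fresh rat serum 0.9 mL plus compound 0.006 g in 0.1 mL Me2SO, incubated at 37 °C with gentle shaking for up to 24 h. Cooled on ice, diluted 1.5-fold with methanol to precipitate protein, centrifuged. Supernatant run on fluorescent cellulose TLC developed with 0.5 M phosphate buffer pH 7.4 to detect parent compound and metabolites.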

[3] = target: Dihydrofolate reductase (Lactobacillus casei) (UniProt P00381); experiment: Inhibition of methotrexate-resistant Lactobacillus casei ATCC 7469 dihydrofolate reductase; conditions: Lacticaseibacillus casei
Dihydrofolate reductase (Lactobacillus casei), sequence (P00381 whole entry): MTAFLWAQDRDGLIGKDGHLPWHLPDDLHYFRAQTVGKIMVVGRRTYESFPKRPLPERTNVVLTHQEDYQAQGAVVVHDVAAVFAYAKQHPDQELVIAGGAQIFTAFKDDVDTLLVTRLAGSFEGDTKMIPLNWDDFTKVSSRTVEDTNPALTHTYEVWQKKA

[4] = system: L1210; experiment: Antitumor activity against mouse L1210 cells allografted in mouse assessed as increase in life span at 7 mg/kg, sc administered daily up to death started on day 5 post tumor implantation relative to control; format: functional; conditions: 120 h, route subcutaneous
[5] = system: L1210; experiment: Antitumor activity against mouse L1210 cells allografted in mouse assessed as increase in life span at 200 mg/kg, ip qd administered every 3 days for 7 days relative to control; format: functional; conditions: route intraperitoneal
Procedure, shortened: (§2)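 L1210 cells (10^5) implanted ip in mice on day 0. Compounds given ip in 10% Tween 80 on days 1, 4 and 7, at doses from 15 to 525 mg/kg. Methotrexate was given as the disodium salt in aqueous solution. Groups had 5 treated and 10-15 control animals. %ILS = 100 × (T − C)/C, where T and C are median survival days of treated and control mice.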

[6] = system: L1210; experiment: Antitumor activity against mouse L1210 cells allografted in mouse assessed as median survival time at 400 mg/kg, ip qd administered every 3 days for 7 days; format: functional; conditions: route intraperitoneal
Procedure, shortened: (§3)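 Mice were inoculated ip with 10^5 L1210 leukemia cells on day 0. Dosing was ip on days 1, 4 and 7 in 10% Tween 80, with the methotrexate disodium salt in water, over 15–525 mg/kg. Survival was recorded in days as the range and median per group, with 5 treated and 10-15 untreated controls.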

[7] = system: L1210; experiment: Antitumor activity against mouse L1210 cells allografted in mouse assessed as increase in life span at 400 mg/kg, ip qd administered every 3 days for 7 days relative to control; format: functional; conditions: route intraperitoneal; procedure, shortened: as §2
[8] = Cytotoxicity against RBL cells assessed as growth inhibition; format: functional; conditions: Rattus norvegicus, read-out: ID50 (the source's name)
[9] = system: L1210; experiment: Antitumor activity against mouse L1210 cells allografted in mouse assessed as median survival time at 25 mg/kg, ip qd administered every 3 days for 7 days; format: functional; conditions: route intraperitoneal; procedure, shortened: as §3
[10] = system: L1210; experiment: Antitumor activity against mouse L1210 cells allografted in mouse assessed as increase in life span at 25 mg/kg, ip qd administered every 3 days for 7 days relative to control; format: functional; conditions: route intraperitoneal; procedure, shortened: as §2
[11] = system: L1210; experiment: Antitumor activity against mouse L1210 cells allografted in mouse assessed as median survival time at 200 mg/kg, ip qd administered every 3 days for 7 days; format: functional; conditions: route intraperitoneal; procedure, shortened: as §3
[12] = system: L1210; experiment: Antitumor activity against mouse L1210 cells allografted in mouse assessed as increase in life span at 50 mg/kg, ip qd administered every 3 days for 7 days relative to control; format: functional; conditions: route intraperitoneal; procedure, shortened: as §2
[13] = system: L1210; experiment: Antitumor activity against mouse L1210 cells allografted in mouse assessed as median survival time at 150 mg/kg, ip qd administered every 3 days for 7 days; format: functional; conditions: route intraperitoneal; procedure, shortened: as §3
[14] = system: Plasma; experiment: Prodrug conversion in mouse plasma assessed as formation of methotrexate at 100 mg/kg, ip measured after 6 to 24 hrs by TLC analysis; format: ADME, organism-based; parameters: dose 100 mg/kg, route intraperitoneal; conditions: in vivo
Procedure, shortened: (§4)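 Normal mice received a single ip dose of 100 mg/kg in 10% Tween 80. One animal was killed at 6 h and one at 24 h. Blood was taken by ocular puncture with a heparinized syringe and the red cells spun down. Plasma 0.2 mL was cooled on ice and diluted with methanol 0.4 mL to precipitate protein, then centrifuged. Analysed by cellulose TLC developed in 0.5 M phosphate buffer pH 7.4.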

[15] = system: L1210; experiment: Antitumor activity against mouse L1210 cells allografted in mouse assessed as median survival time at 50 mg/kg, ip qd administered every 3 days for 7 days; format: functional; conditions: route intraperitoneal; procedure, shortened: as §3
[16] = system: Liver; experiment: Prodrug conversion in mouse liver assessed as formation of methotrexate at 100 mg/kg, ip measured after 6 to 24 hrs by TLC analysis; format: ADME, organism-based; parameters: dose 100 mg/kg, route intraperitoneal; conditions: in vivo
[17] = system: Serum; experiment: Prodrug conversion in rat whole serum assessed as formation of methotrexate at 0.006 g measured up to 24 hrs by TLC analysis; format: ADME; procedure, shortened: as §1
[18] = system: L1210; experiment: Antitumor activity against mouse L1210 cells allografted in mouse assessed as median survival time at 100 mg/kg, ip qd administered every 3 days for 7 days; format: functional; conditions: route intraperitoneal; procedure, shortened: as §3
[19] = system: L1210; experiment: Antitumor activity against mouse L1210 cells allografted in mouse assessed as increase in life span at 150 mg/kg, ip qd administered every 3 days for 7 days relative to control; format: functional; conditions: route intraperitoneal; procedure, shortened: as §2
[20] = system: L1210; experiment: Antitumor activity against mouse L1210 cells allografted in mouse assessed as increase in life span at 100 mg/kg, ip qd administered every 3 days for 7 days relative to control; format: functional; conditions: route intraperitoneal; procedure, shortened: as §2
[21] = system: Serum; experiment: Drug level in rat whole serum treated with methotrexate di-n-butyl ester measured after 1 hr by TLC analysis; format: ADME, cell-free; procedure, shortened: as §1
[22] = system: Plasma; experiment: Drug level in mouse plasma treated with methotrexate bis(benzylamide) at 100 mg/kg, ip measured after 6 to 24 hrs by TLC analysis; format: ADME, organism-based; parameters: dose 100 mg/kg, route intraperitoneal; conditions: in vivo; procedure, shortened: as §4
[23] = system: L1210; experiment: Antitumor activity against mouse L1210 cells allografted in mouse assessed as median survival time at 15 mg/kg, ip qd administered every 3 days for 7 days; format: functional; conditions: route intraperitoneal; procedure, shortened: as §3
[24] = system: L1210; experiment: Antitumor activity against mouse L1210 cells allografted in mouse assessed as increase in life span at 15 mg/kg, ip qd administered every 3 days for 7 days relative to control; format: functional; conditions: route intraperitoneal; procedure, shortened: as §2
[25] = system: L1210; experiment: Antitumor activity against mouse L1210 cells allografted in mouse assessed as increase in life span at 15 to 525 mg/kg, ip qd administered every 3 days for 7 days; format: functional, organism-based
Procedure, shortened: (§5)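 Mice inoculated ip with 10^5 L1210 cells on day 0. Test agents injected ip in 10% Tween 80 on days 1, 4 and 7; doses 15 to 525 mg/kg. Positive control given as disodium salt in aqueous solution. Test groups of 5, control groups of 10-15. Median survival scored; %ILS = 100 × (T − C)/C.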

[26] = system: Mus musculus; experiment: Toxicity in mouse allografted with mouse L1210 cells at 15 to 525 mg/kg, ip qd administered every 3 days for 7 days; format: organism-based; parameters: dose 15-525 mg/kg, route intraperitoneal; conditions: in vivo; procedure, shortened: as §5

Drug metabolism [2]: metabolite_detected
ID50 [3]: 5 ×10⁻⁷ M
SMILES: CCCCOC(=O)CC[C@H](NC(=O)c1ccc(N(C)Cc2cnc3nc(N)nc(N)c3n2)cc1)C(=O)OCCCC
IC50 [1]: 0.032 µg/mL (≈ 0.0565 µM)

SMILES: Nc1nc(N)c2nc(CNc3ccc(C(=O)N[C@@H](CCC(=O)NCc4ccccc4)C(=O)NCc4ccccc4)cc3)cnc2n1
ILS at 7 mg/kg [4]: 30%

SMILES: CN(Cc1cnc2nc(N)nc(N)c2n1)c1ccc(C(=O)N[C@@H](CCC(=O)NCc2ccccc2)C(=O)NCc2ccccc2)cc1
IC50 [1]: 7.6 µg/mL (≈ 12 µM)
ILS at 200 mg/kg [5]: 0%
MST [6]: 8 days
ILS at 400 mg/kg [7]: -11%
IC50 [8]: 2.5 µg/mL (≈ 3.95 µM)
MST [9]: 12 days
ILS at 25 mg/kg [10]: 33%
MST [11]: 9 days
ILS at 50 mg/kg [12]: 44%
MST [13]: 15 days
Drug metabolism [14]: metabolite_detected
MST [15]: 13 days
Drug metabolism [16]: metabolite_detected
Drug metabolism [17]: metabolite_notdetected
MST [18]: 13 days
ILS at 150 mg/kg [19]: 66%
ILS at 100 mg/kg [20]: 44%

SMILES: COc1ccc(CCNC(=O)CC[C@H](NC(=O)c2ccc(N(C)Cc3cnc4nc(N)nc(N)c4n3)cc2)C(=O)NCCc2ccc(OC)c(OC)c2)cc1OC
IC50 [1]: > 10 µg/mL

SMILES: CN(Cc1cnc2nc(N)nc(N)c2n1)c1ccc(C(=O)N[C@@H](CCC(=O)O)C(=O)O)cc1 [METHOTREXATE]
IC50 [1]: 0.003 µg/mL (≈ 0.0066 µM)
Drug metabolism [21]: metabolite_detected
Drug metabolism [22]: metabolite_detected
IC50 [8]: 0.003 µg/mL (≈ 0.0066 µM)

SMILES: CCCCCCNC(=O)CC[C@H](NC(=O)c1ccc(N(C)Cc2cnc3nc(N)nc(N)c3n2)cc1)C(=O)NCCCCCC
IC50 [1]: 10 µg/mL (≈ 16.1 µM)

SMILES: CN(Cc1cnc2nc(N)nc(N)c2n1)c1ccc(C(=O)N[C@@H](CCC(=O)[O-])C(=O)[O-])cc1.[Na+].[Na+] [METHOTREXATE SODIUM]
MST [9]: 18 days
ILS at 25 mg/kg [10]: 100%
MST [23]: 15 days
ILS at 15 mg/kg [24]: 66%

SMILES: CN(Cc1cnc2nc(N)nc(N)c2n1)c1ccc(C(=O)N[C@@H](CCC(N)=O)C(N)=O)cc1
IC50 [1]: > 10 µg/mL

SMILES: CN(Cc1cnc2nc(N)nc(N)c2n1)c1ccc(C(=O)N[C@@H](CCC(=O)NC2CCCCC2)C(=O)NC2CCCCC2)cc1
IC50 [1]: 1 µg/mL (≈ 1.62 µM)
IC50 [8]: 0.22 µg/mL (≈ 0.357 µM)
Activity [25]: inactive
Activity [26]: Toxic
